The results in this text go back to ChEMBL document CHEMBL1121946, “Antiallergy agents. 2. 2-Phenyl-5-(1H-tetrazol-5-yl)pyrimidin-4(3H)-ones” (1982).

Assay [1] has as its system Rattus norvegicus. Briefly: Antiallergic activity in the passive cutaneous anaphylaxis (PCA) model in the rat was determined after iv administration. Format: functional. The note with it: read-out: ID50 (the source's name). In outline:
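Rat PCA screen (modified Ovary method) in male Sprague-Dawley rats, with a 24 h interval between sensitization and antigen challenge. Compounds were dissolved in aqueous NaHCO3 where possible; otherwise they were suspended in aqueous sodium citrate with Tween 40/sodium carboxymethylcellulose. Dosing was intravenous, 1 min before antigen challenge.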

Assay [2] deals with Rattus norvegicus. Briefly: Antiallergic activity in the passive cutaneous anaphylaxis (PCA) model in the rat was determined after oral administration. The settings on record: read-out: ID50 (the source's name). The format is functional. In a few lines: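 Male Sprague-Dawley rats underwent a modified Ovary PCA screen, with challenge 24 h after sensitization. Compounds were solubilized in aqueous NaHCO3 when possible; otherwise they were suspended in aqueous sodium citrate containing Tween 40/sodium carboxymethylcellulose. Dosing was oral, 10 min prior to antigen challenge.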

Consider `CC(C)Oc1ccccc1-c1ncc(-c2nn[nH]n2)c(O)n1`, for which the figures for the ED50 in assay [1] and in assay [2] were 0.02 mg/kg and 0.04 mg/kg, respectively.

Consider `CCOc1ccccc1-c1ncc(-c2nn[nH]n2)c(O)n1`, for which the ED50 is 0.02 mg/kg in assay [1] and 0.09 mg/kg in assay [2].

On to `CCCOc1ccc(OC)cc1-c1ncc(-c2nn[nH]n2)c(O)n1`, for which the ED50 in assay [2] came to 0.03 mg/kg.

On to `CC(C)COc1ccccc1-c1ncc(-c2nn[nH]n2)c(O)n1`, for which the ED50 in assay [2] worked out at 0.1 mg/kg.

In the case of `CCCCOc1ccccc1-c1ncc(-c2nn[nH]n2)c(O)n1`, the ED50 in assay [2] was determined as 0.07 mg/kg.

`C=CCOc1ccccc1-c1ncc(-c2nn[nH]n2)c(O)n1`: the ED50 in assay [2] worked out at 0.24 mg/kg.

Regarding `Oc1nc(-c2ccccc2)ncc1-c1nn[nH]n1`, the ED50 in assay [2] came out at 100 mg/kg.

As to `CCCOc1ccc(N)cc1-c1ncc(-c2nn[nH]n2)c(O)n1`, the ED50 in assay [2] turned out to be 0.1 mg/kg.

For `CCCOc1ccc([N+](=O)[O-])cc1-c1ncc(-c2nn[nH]n2)c(O)n1`, in assay [2], the ED50 is 5 mg/kg.

In the case of `CCCOc1ccccc1-c1ncc(-c2nn[nH]n2)c(O)n1`, the ED50 in assay [1] was found to be 0.004 mg/kg; in assay [2], 0.04 mg/kg.

As to `CCCCCOc1ccccc1-c1ncc(-c2nn[nH]n2)c(O)n1`, in assay [2], the ED50 was 0.4 mg/kg.

For the compound `CCC(C)Oc1ccccc1-c1ncc(-c2nn[nH]n2)c(O)n1` (stereo not given), the ED50 in assay [2] came to 0.05 mg/kg.

Regarding `Oc1nc(-c2ccccc2OCC2CC2)ncc1-c1nn[nH]n1`, in assay [2], the ED50 came out at 0.07 mg/kg.

`CCCOc1ccc(N(C)C)cc1-c1ncc(-c2nn[nH]n2)c(O)n1`: in assay [2], the ED50 was found to be 0.4 mg/kg.

As to `COc1ccccc1-c1ncc(-c2nn[nH]n2)c(O)n1`, the ED50 in assay [2] amounted to 0.1 mg/kg.

As to `O=C([O-])c1cc(=O)c2c(OCC(O)COc3cccc4oc(C(=O)[O-])cc(=O)c34)cccc2o1.[Na+].[Na+]` [CROMOLYN SODIUM], the ED50 is 0.3 mg/kg in assay [1] and more than 30 mg/kg in assay [2].
